From ChEMBL document CHEMBL1154210, “Reversal of fluconazole resistance by sulfated sterols from the marine sponge Topsentia sp” (J Nat Prod, 2009)
Calls of active or inactive are those of the source. No cut-off for these calls is given here.

Legend:
Pichia kudriavzevii = test: Antimicrobial activity against Candida Krusei; assay type: functional, organism-based
Staphylococcus aureus = test: Antimicrobial activity against methicillin resistant Staphylococcus aureus; assay type: functional, organism-based
Candida albicans [1] = test: Antimicrobial activity against fluconazole-resistant Candida albicans 1758 over expressing MDR1 at 189 uM ater 24 hrs in presence of fluconazole; assay type: functional
Summary of the method: (§1)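 Broth microdilution in YPD with C. albicans inoculum at 1 × 10^4 CFU/mL final; samples diluted in 0.9% saline. Fluconazole in DMSO at ~1/3rd its IC50, with DMSO-only duplicates. OD 630 nm read before and after 37 °C for 24 h. A checkerboard of sample × fluconazole gave FIC = sum of combination/alone IC50 ratios for each agent.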

Plasmodium falciparum [2] = test: Antiprotozoal activity Plasmodium falciparum W2; assay type: functional, organism-based
Saccharomyces cerevisiae [3] = test: Antimicrobial activity against azole-resistant Saccharomyces cerevisiae expressing MDR1 at 13 uM after 40 to 48 hrs in presence of fluconazole; assay type: functional
Summary of the method: (§2)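 S. cerevisiae strains (MDR1-overexpressing or null pump) inoculated in YPD at 1 × 10^4 CFU/mL final into saline-diluted samples. Fluconazole in DMSO at ~1/10th its IC50, with DMSO-only duplicates. Absorbance at 630 nm read before and after 40–48 h at 30 °C. Checkerboard IC50s combined into FIC (combination/alone ratios summed).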

Cryptococcus neoformans = test: Antimicrobial activity against Cryptococcus neoformans; assay type: functional, organism-based
Candida albicans [4] = test: Antimicrobial activity against fluconazole-susceptible Candida albicans isolate 1 at 13 uM ater 24 hrs in presence of fluconazole; assay type: functional
Summary of the method: (§3)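 C. albicans isolates #1 and #17 in YPD at 1 × 10^4 CFU/mL final with saline-diluted samples plus fluconazole (DMSO) at ~1/3rd its IC50. 630 nm readings taken before and after 24 h at 37 °C. FIC was derived from checkerboard IC50s of each agent alone and in combination.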

Nakaseomyces glabratus = test: Antimicrobial activity against Candida glabrata; assay type: functional, organism-based
Vero [5] = test: Cytotoxicity against african green monkey Vero cells at 9 uM after 48 hrs by neutral red assay; assay type: cell-based; settings: chlorocebus sabaeus
Saccharomyces cerevisiae [6] = test: Antimicrobial activity against azole-resistant Saccharomyces cerevisiae expressing CDR1 efflux pump at 13 uM after 40 to 48 hrs in presence of fluconazole; assay type: functional
Summary of the method: (§4)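 Checkerboard combination in S. cerevisiae CDR1 efflux pump strain: compound diluted in 0.9% saline, crossed with FLU (in DMSO) over all concentration pairs; inoculum in YPD broth at 1 × 10^4 CFU/mL; incubated 30 °C for 40–48 h; growth read at 630 nm before and after incubation. FIC = (IC50 combined/IC50 alone) summed for compound and FLU.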

Saccharomyces cerevisiae [7] = test: Antimicrobial activity against azole-resistant Saccharomyces cerevisiae expressing null pump at 13 uM after 40 to 48 hrs in presence of fluconazole; assay type: functional; summary of the method: as §2
Candida albicans [8] = test: Antimicrobial activity against fluconazole-susceptible Candida albicans 1587 at 189 uM ater 24 hrs in presence of fluconazole; assay type: functional; summary of the method: as §1
Leishmania donovani = test: Antiprotozoal activity Leishmania donovani by Alamar blue assay; assay type: functional, organism-based
Plasmodium falciparum [9] = test: Antiprotozoal activity Plasmodium falciparum D6; assay type: functional, organism-based
[10] = test system: Mycobacterium intracellulare; test: Antimicrobial activity against Mycobacterium intracellular; assay type: functional, organism-based
Candida albicans [11] = test: Antimicrobial activity against fluconazole-resistant Candida albicans isolate 17 at 13 uM ater 24 hrs in presence of fluconazole; assay type: functional; summary of the method: as §3
Vero [12] = test: Cytotoxicity against african green monkey Vero cells at 11.2 uM after 48 hrs by neutral red assay; assay type: cell-based; settings: chlorocebus sabaeus
Saccharomyces cerevisiae [13] = test: Antimicrobial activity against azole-resistant Saccharomyces cerevisiae expressing CDR1 efflux pump at 26 uM after 40 to 48 hrs in presence of fluconazole; assay type: functional; summary of the method: as §4
Candida albicans [14] = test: Antimicrobial activity against fluconazole-susceptible Candida albicans isolate 1 at 26 uM ater 24 hrs in presence of fluconazole; assay type: functional; summary of the method: as §3
Candida albicans [15] = test: Antimicrobial activity against Fluconazole susceptible Candida albicans 1587 at 5.7 uM ater 24 hrs in presence of fluconazole; assay type: functional; summary of the method: as §1
Saccharomyces cerevisiae [16] = test: Antimicrobial activity against azole-resistant Saccharomyces cerevisiae expressing MDR1 at 26 uM after 40 to 48 hrs in presence of fluconazole; assay type: functional; summary of the method: as §2
Candida albicans [17] = test: Antimicrobial activity against fluconazole-resistant Candida albicans isolate 17 at 26 uM ater 24 hrs in presence of fluconazole; assay type: functional; summary of the method: as §3
Saccharomyces cerevisiae [18] = test: Antimicrobial activity against azole-resistant Saccharomyces cerevisiae expressing null pump at 26 uM after 40 to 48 hrs in presence of fluconazole; assay type: functional; summary of the method: as §2
Candida albicans [19] = test: Antimicrobial activity against fluconazole-resistant Candida albicans 1758 over expressing MDR1 at 5.7 uM ater 24 hrs in presence of fluconazole; assay type: functional; summary of the method: as §1
Vero [20] = test: Cytotoxicity against african green monkey Vero cells at 9.25 uM after 48 hrs by neutral red assay; assay type: cell-based; settings: chlorocebus sabaeus
Candida albicans [21] = test: Antimicrobial activity against Fluconazole susceptible Candida albicans 1587 at 194 uM ater 24 hrs in presence of fluconazole; assay type: functional; summary of the method: as §1
Candida albicans [22] = test: Antimicrobial activity against fluconazole-resistant Candida albicans 1758 over expressing MDR1 at 194 uM ater 24 hrs in presence of fluconazole; assay type: functional; summary of the method: as §1

| SMILES | Activity (Pichia kudriavzevii) | Activity (Staphylococcus aureus) | Activity (Plasmodium falciparum [2]) | fractional inhibitory concentration index (FICI) (Saccharomyces cerevisiae [3]) | Activity (Cryptococcus neoformans) | fractional inhibitory concentration index (FICI) (Candida albicans [4]) | Activity (Nakaseomyces glabratus) | fractional inhibitory concentration index (FICI) (Saccharomyces cerevisiae [6]) | fractional inhibitory concentration index (FICI) (Saccharomyces cerevisiae [7]) | Activity (Leishmania donovani) | Activity (Plasmodium falciparum [9]) | Activity [10] | fractional inhibitory concentration index (FICI) (Candida albicans [11]) | other results |
| --- | --- | --- | --- | --- | --- | --- | --- | --- | --- | --- | --- | --- | --- | --- |
| C/C=C(\CC[C@](C)(O)[C@H]1[C@@H](O)C[C@H]2[C@@H]3CCc4cc(OS(=O)(=O)[O-])ccc4[C@H]3CC[C@@]21C)C(C)C.[Na+] | inactive | inactive | inactive | 0.08 | inactive | 1.5 | inactive | 1.04 | 1.1 | inactive | inactive | inactive | 1.3 | fractional inhibitory concentration index (FICI) (Candida albicans [1]): 0.2; Activity (Vero [5]): Non-toxic; fractional inhibitory concentration index (FICI) (Candida albicans [8]): 1.7 |
| C/C=C(\CC[C@](C)(O)[C@H]1[C@@H](O)C[C@H]2[C@@H]3CCc4cc(O)ccc4[C@H]3CC[C@@]21C)C(C)C [GEODISTEROL] | inactive | inactive | inactive |  | inactive |  | inactive |  |  | inactive | inactive | inactive |  | Activity (Vero [12]): Non-toxic |
| CC(C)[C@@H]1OC(=O)[C@@H](Cc2ccccc2)N(C)C(=O)[C@H](C(C)C)OC(=O)[C@@H](Cc2ccccc2)N(C)C(=O)[C@H](C(C)C)OC(=O)[C@@H](Cc2ccccc2)N(C)C1=O [BEAUVERICIN] |  |  |  |  |  |  |  |  |  |  |  |  |  | fractional inhibitory concentration index (FICI) (Saccharomyces cerevisiae [13]): 0.04; fractional inhibitory concentration index (FICI) (Candida albicans [14]): 0.5; fractional inhibitory concentration index (FICI) (Candida albicans [15]): 0.5; fractional inhibitory concentration index (FICI) (Saccharomyces cerevisiae [16]): 2.28; fractional inhibitory concentration index (FICI) (Candida albicans [17]): 0.7; fractional inhibitory concentration index (FICI) (Saccharomyces cerevisiae [18]): 3.38; fractional inhibitory concentration index (FICI) (Candida albicans [19]): 2.8 |
| C=C(CC[C@](C)(O)[C@H]1[C@@H](O)C[C@H]2[C@@H]3CCc4cc(OS(=O)(=O)[O-])ccc4[C@H]3CC[C@@]21C)C(C)C.[Na+] | inactive | inactive | inactive | 0.15 | inactive | 1.7 | inactive | 1.34 | 0.75 | inactive | inactive | inactive | 1.8 | Activity (Vero [20]): Non-toxic; fractional inhibitory concentration index (FICI) (Candida albicans [21]): 1.6; fractional inhibitory concentration index (FICI) (Candida albicans [22]): 0.2 |
